EBI2 block: antagonists of human EBI2 receptor. AID 651636. EBI2 beta-arrestin recruitment, luminescence, 7a,25-OHC stimulated. 0.81% of 360,000 active. inhibition, % at 5 µM; in the data active = inhibition above about 38%;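 also: enzyme fragment complementation signal reports receptor beta-arrestin coupling in cells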
Target sequence (P32249 whole entry, looked up, the tested form may be a part): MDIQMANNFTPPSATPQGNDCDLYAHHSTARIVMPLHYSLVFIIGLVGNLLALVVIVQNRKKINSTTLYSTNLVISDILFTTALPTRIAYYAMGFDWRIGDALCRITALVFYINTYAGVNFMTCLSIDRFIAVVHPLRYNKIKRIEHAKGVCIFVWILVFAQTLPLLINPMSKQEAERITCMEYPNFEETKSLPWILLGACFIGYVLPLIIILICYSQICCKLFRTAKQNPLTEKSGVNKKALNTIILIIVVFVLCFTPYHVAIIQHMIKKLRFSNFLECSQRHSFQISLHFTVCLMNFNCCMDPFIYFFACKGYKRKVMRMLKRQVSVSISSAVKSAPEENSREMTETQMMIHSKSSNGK
MPTP inh: permeability transition pore inhibition; 1.4% of 360,000 active; inhibition, % at 10 µM; isolated mouse mitochondria, Ca2+ swelling absorbance, 30 min;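 active = inhibition of 50% or more, scaled per plate between neutral and stimulator controls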
SENP1 inh: SENP1 (human) catalytic domain inhibition; AID 624204; recombinant SENP1 catalytic domain, CyPet-SUMO1-YPet FRET cleavage; Q9P0U3; inhibition, % at 10 µM; 0.21% of 360,000 active;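 active = inhibition at least 30% at 10 µM, raw YFP signal under a set limit, fluorescence ratio 0.5 to 1.5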
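System: Recombinant human SENP1 catalytic domain, His6-tagged | Incubation: Enzyme reaction for 50 min at room temperature, dark | Medium: Tris pH 8 with BME, BSA, NP40 and catalase | Also added: 25 nM SUMO1 FRET substrate | Compound: 10 µM single point, 0.5% DMSO | Measured by: FRET fluorescence in CFP and YFP emission channels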
GRIN3A LBD mod: NR3A (human) ligand-binding domain modulation. NR3A LBD differential scanning fluorimetry, Tm shift; 0% = protein alone, 100% = glycine-bound protein. Tm shift relative to glycine control, % at 25 µM. 2.5% of 340,000 active. AID 1259313;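 active = melting temperature shift of at least 10% of the positive control shift, at one fixed dose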
MPTP counter: Rhodamine 123 counter-screen of mitochondrial pore hits | shares compounds with MPTP inh | isolated mitochondria, membrane potential, Rhodamine 123 fluorescence | inhibition, % at 10 µM | 78% of 5,000 active | AID 624504; in the data active = inhibition above about 22%
MPTP abs DR: dose response confirmation of mitochondrial permeability transition pore inhibitors. shares compounds with MPTP inh. isolated mitochondria swelling, absorbance. IC50, µM. 58% of 780 active; in the data active = IC50 below about 20 µM
MPTP counter DR: counter-screen for mitochondrial permeability transition pore inhibitors, dose response; shares compounds with MPTP inh; isolated mitochondria counterscreen, fluorescence read-out; IC50, µM; 49% of 780 active; in the data active = IC50 below about 80 µM
Of the large screens only hits and unclear results are named; the others gave an inactive call (follow-up assays come after a bar, where shown); ! = not confirmed by another sample. Rows were chosen to be rich in hits. Some 4.4% of all compounds tested hit in one or more screens of this group.

Cc1cc(Cl)c(S(=O)(=O)NC2CCCC2)cc1OCC(N)=O	none
COc1ccc(Cl)cc1NC(=O)CC1S/C(=N/N=C2CCCCCC2)NC1=O (stereo not drawn)	none
CN(C)CCNS(=O)(=O)c1ccc(N2CCN(c3ccc(F)cc3)CC2)c([N+](=O)[O-])c1	MPTP inh 50 | MPTP counter inactive | MPTP abs DR 7.1 | MPTP counter DR 20
CC(=O)N(CCC(Cc1ccccc1)c1ccc2c(c1)OCO2)Cc1ccccc1F (stereo not drawn)	none
CC1C(=O)N2CCCc3cc(NC(=O)C(=O)NCc4cccnc4)cc1c32 (stereo not drawn)	none
O=C(COc1ccc2ccccc2c1)Nc1ccc(Cc2ccncc2)cc1	MPTP inh 94 | MPTP counter 88
O=C(N/C(=C/C=C/c1ccccc1)C(=O)N1CCCCC1)c1ccc([N+](=O)[O-])cc1	none
CCCCC(=O)NC(c1ccc([N+](=O)[O-])cc1)c1c(O)ccc2ccccc12 (stereo not drawn)	MPTP inh 68.7 | MPTP counter 78.5
C[C@@H]1CN([C@@H](C)CO)C(=O)CCCn2nncc2CO[C@H]1CN(C)C(=O)C1CCCCC1	none (no result: GRIN3A LBD mod)
FC(F)(F)Sc1ccc(NC(=S)NCc2ccccc2)cc1	MPTP inh 84.1, GRIN3A LBD mod 19.9 | MPTP counter 73.3
CCOC1=NC(=C(c2ccccc2)c2ccccc2)OC1=O	none
O=C(CCN1C(=O)/C(=C/c2ccccc2F)SC1=S)NCCc1ccc(O)cc1	none
O=[N+]([O-])c1ccc2nc(-c3ccc(Cl)cc3)n(OCc3ccccc3)c2c1	MPTP inh 89, GRIN3A LBD mod 18 | MPTP counter 94
O=C(Cc1ccc(Cl)cc1)Nc1ccc(SC(F)F)cc1	MPTP inh 92 | MPTP counter 105
CCC1CCCCN1C(=O)c1cc(COc2ccc3ncccc3c2)on1 (stereo not drawn)	MPTP inh 104.0 | MPTP counter 81.1
Nc1c(C(=O)N/N=C/c2ccc(Cl)cc2)cnn1-c1ccccc1	none
CCOc1cc(S(=O)(=O)NCCCN2CCOCC2)ccc1F	none
Cc1cc(OC(=O)c2c(C)cc(OC(=O)c3c(C)cc(O)cc3O)cc2O)cc(O)c1C(=O)O	MPTP inh 72 | MPTP counter 67
Fc1ccc(Nc2nc(-c3ccncc3)nc3ccccc23)cc1F	MPTP inh 71 | MPTP counter 45
COc1ccccc1CNc1nc(NCc2ccccc2)nc2ccsc12	MPTP inh 74.1 (no result: GRIN3A LBD mod) | MPTP counter 95.2
CCCc1nc(SC2CCCC2)c2c(=O)n(C)c(=O)n(C)c2n1	MPTP inh 71.8 | MPTP counter inactive | MPTP abs DR inactive | MPTP counter DR 70.1
Cc1ccc(-c2nc3ccccc3nc2-c2ccccc2)cc1	none
CCOC(=O)c1sc(NC(=O)CSc2nnc(-c3ccc(OC)cc3)n2CCOC)nc1C	none
Cc1cc(C)c(NC(=O)Cn2nnc(C(=O)NCc3ccc4c(c3)OCO4)c2N)c(C)c1	none
Cc1ccc(C(=O)OC(C)C(=O)Nc2ccc3c(c2)OCO3)c(O)c1 (stereo not drawn)	none
CCn1nnc(NC(=O)C(c2ccccc2)c2ccccc2)n1	none
CN(C)c1ccc(NC(=O)Nc2cccc(Cl)c2)cc1	MPTP inh 73.9, GRIN3A LBD mod 22.5 | MPTP counter 71.9
COc1ccccc1NC(=O)c1nnn(Cc2ccccc2)c1NC(C)=O	none
CSc1ccc2c(c1)C(N1CCN(C)CC1)Cc1ccccc1S2 (stereo not drawn)	MPTP inh 104! | MPTP counter inactive
N#Cc1c(-c2cccs2)nc(SCc2ccc(Cl)cc2)[nH]c1=O	MPTP inh 95.9 | MPTP counter 71.3
N#C/C(=N\Nc1ccc([N+](=O)[O-])cc1)C(N)=S	MPTP inh 86 | MPTP counter 62
O=C(CCCN1C(=O)/C(=C/c2cccs2)SC1=S)NNC(=O)c1cccnc1	none
Fc1ccc(NC(=S)NCCc2ccccc2)c(F)c1F	MPTP inh 77 | MPTP counter 92
CC(C)(C)c1ccc(OCc2ccc(C(=O)N/N=C/c3ccc(O)c(O)c3)cc2)cc1	MPTP inh 85, GRIN3A LBD mod 24 | MPTP counter inactive
O=c1cc(CO)oc(C(Nc2ccccn2)c2ccc(F)cc2)c1O (stereo not drawn)	none
